Wee1 stabilizer = inhibitors of human Wee1 degradation | P30291 | HeLa Luc-Wee1K328M stability, luciferase luminescence; 100% = proteasome inhibitor MG132 effect | reporter increase, % at 5 µM | 220,000 tested, 1.2% active | AID 1321;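 active = activation above the mean of all tested compounds plus 3 SD, set per screening run, cut at about 8.8% in these data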;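 also: cells exposed to compound for 20 h before luminescence read; 0% = DMSO alone and 100% = MG132 at 30 µM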
Target sequence (P30291 whole entry K328M): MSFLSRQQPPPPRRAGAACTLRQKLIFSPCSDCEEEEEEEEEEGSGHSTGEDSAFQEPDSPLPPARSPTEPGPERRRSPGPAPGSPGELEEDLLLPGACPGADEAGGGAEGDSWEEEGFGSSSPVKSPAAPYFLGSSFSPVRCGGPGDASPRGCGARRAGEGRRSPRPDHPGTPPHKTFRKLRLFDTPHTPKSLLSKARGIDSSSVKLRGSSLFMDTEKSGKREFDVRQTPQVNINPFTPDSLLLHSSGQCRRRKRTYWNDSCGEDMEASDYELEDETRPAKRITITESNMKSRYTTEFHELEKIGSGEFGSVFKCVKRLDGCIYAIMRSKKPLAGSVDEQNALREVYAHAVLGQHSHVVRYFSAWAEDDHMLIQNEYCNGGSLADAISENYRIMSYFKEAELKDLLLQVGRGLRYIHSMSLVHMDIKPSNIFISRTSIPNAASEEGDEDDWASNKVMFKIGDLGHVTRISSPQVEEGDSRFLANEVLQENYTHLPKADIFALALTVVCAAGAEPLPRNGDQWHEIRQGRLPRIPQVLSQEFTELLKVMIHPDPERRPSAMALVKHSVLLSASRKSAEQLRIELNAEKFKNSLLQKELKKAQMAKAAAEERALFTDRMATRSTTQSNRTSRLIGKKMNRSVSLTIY
NPY-Y1 PAM-ag = potentiates or activates human NPY-Y1 receptor; NPY-Y1 expressing cells, potentiator/agonist activation; 220,000 tested, 0.37% active; P25929; activation, % at 3.6 µM; AID 1304; in the data active = activation above about 33%, passing the limit was not always enough;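 also: cells stimulated with NPY at EC10 then isoproterenol at EC100; 0% = low agonist plus stimulus and 100% = saturating agonist plus stimulus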
NPY Y1 blocker = antagonists of human neuropeptide Y receptor Y1. HEK293-CNG Y1 cells, membrane potential fluorescence; NPY at EC95, then isoproterenol. 200,000 tested, 1% active. inhibition, % at 3.6 µM. P25929;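 active = inhibition above the campaign mean inhibition of all tested compounds plus 3 SD, cut at about 20% in these data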;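 also: 0% = DMSO wells given NPY plus isoproterenol and 100% = isoproterenol alone without NPY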
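Material: Y1- and CNG-channel-expressing HEK293 cells / Probe or stimulus: NPY 25 nM then isoproterenol 1 µM plus Ro 20-1724 25 µM / Doses: 3.6 µM single dose, DMSO 0.4% / Schedule: compound incubation 1 h at room temperature, readout 45 min post-stimulation / Signal: membrane potential fluorescence / Benchmarks: isoproterenol-only wells as full block versus NPY-plus-isoproterenol wells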
Hsp70 activator = Hsp70 transcriptional activation, primary screen; HeLa Hsp70 promoter luciferase reporter, luminescence; scaled: vehicle 0, proteasome-inhibitor control 100%; activation, % at 10 µM; 200,000 tested, 0.04% active;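 active = activation above the mean across all tested compounds plus 3 SD, cutoff set per campaign, cut at about 5.5% in these data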;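 also: 100% = MG132 at 30 µM as the positive control and 0% = DMSO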
NPY2 pot ag = human NPY-Y2 potentiation or agonism, primary screen; cells expressing NPY-Y2, potentiator/agonist read-out; activation, % at 3.6 µM; 220,000 tested, 0.45% active; in the data active = activation above about 27%;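 also: cells stimulated with NPY near EC25 plus isoproterenol at EC100; 0% = vehicle plus submaximal agonist and 100% = vehicle plus saturating agonist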
NPY Y2 blocker = NPY-Y2 (human) receptor antagonism; P49146; NPY-Y2 expressing cells, antagonist mode; inhibition, % at 2.7 µM; 140,000 tested, 0.99% active; AID 793; in the data active = inhibition above about 17%;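 also: 0% = vehicle with agonist challenge and 100% = reference antagonist with challenge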
Numbers without * were called inactive; . = no result given. This is a sample that favours compounds with a hit; in the whole collection about 3% have one here.

SMILES | Wee1 stabilizer | NPY-Y1 PAM-ag | NPY Y1 blocker | Hsp70 activator | NPY2 pot ag | NPY Y2 blocker
Cn1ncc(Br)c1C(=O)Nc1cccc(C(F)(F)F)c1 | -3.8 | 1.9 | . | . | 1.7 | .
O=S(=O)(c1ccc(-c2ccon2)s1)N1CCN(c2ccccn2)CC1 | -0.8 | 6.7 | . | . | 14.3 | .
CCCN(CC(=O)Nc1c(C)cccc1CC)C(=O)SCC | 3.7 | -26.5 | 19.4 | 0.0 | -3.3 | 18.1*
CCCN1Cc2cccc(C(=O)NCc3ccc(C)cc3)c2C1=O | 9.3* | -10.3 | 8.7 | 0.2 | -17.2 | .
CCOC(=O)N1CCN(CC(O)COc2ccc(C)cc2C(C)(C)C)CC1 (stereo not given) | -0.3 | 76.8* | -10.8 | -0.5 | 61.1* | 0.5
CCOC(=O)c1cnn(Cc2cccc(Cl)c2)c1C | 5.9 | 1.4 | 1.8 | 0.0 | 0.9 | .
COCCN(C(=O)CNC(=O)c1cccs1)C(C(=O)NC1CCCC1)c1cccs1 (stereo not given) | 9.8* | 8.7 | 1.7 | -0.2 | 8.0 | 3.6
N=c1c(-c2nc3ccccc3[nH]2)cc(C(=O)c2cccs2)nn1-c1ccc(Cl)cc1 | -1.6 | 47.7* | -8.8 | -0.3 | 42.8* | 0.0
CCOC(=O)c1cnc2ccc(OCC)cc2c1NCc1ccccc1 | -2.4 | -198.9 | 69.7* | -0.3 | -66.6 | 65.7*
COc1ccc(CSC2=CS(=O)(=O)c3ccccc3N2)cc1 | 9.7* | -13.3 | 1.9 | -0.1 | 3.2 | .
O=C(N/N=C/c1ccc(OC(F)F)cc1OC(F)F)c1cccc(S(=O)(=O)N2CCOCC2)c1 | 2.9 | 8.2 | -6.6 | -0.1 | 7.6 | .
CCNC(=O)CSc1nnc(-c2ccccc2)n1-c1ccc(OCC)cc1 | -0.8 | 5.9 | 3.0 | -0.2 | -14.7 | -1.8
O=C1C2C3C=CC(C2C(=O)N1c1ccccc1O)C1C2C(=O)N(c4ccccc4O)C(=O)C2C31 (stereo not given) | 8.8* | 0.2 | -0.8 | -0.2 | -6.0 | .
COc1ccc2[nH]cc(C(=O)CNc3nc(C)cs3)c2c1 | 0.4 | 47.9* | -17.9 | 0.2 | 39.2* | -10.5
CC(=O)N1N=C(c2ccc3ccccc3c2)OC12CCCC2 | 6.0 | -0.5 | . | . | 3.1 | .
O=C(/C=C\c1ccc(-c2ccccc2)o1)c1ccccc1 | 8.8* | -11.0 | 4.2 | -0.3 | 3.7 | 0.7
CC1(C)C([N+](=O)[O-])C(c2ccc(O)cc2)NC(c2ccc(O)cc2)C1[N+](=O)[O-] (stereo not given) | -2.0 | 40.1* | 3.8 | -0.2 | 35.0* | 0.7
COc1ccc(C(=O)C2CCCN(Cc3cccn3-c3nccs3)C2)cc1OC (stereo not given) | -1.0 | -17.8 | . | . | -14.6 | .
Cc1ccccc1CSc1nnc(-c2cccs2)n1Cc1ccco1 | 1.0 | -4.5 | 22.7* | -0.1 | -6.9 | 24.2*
Cc1c(Cl)cccc1NC(=S)N1CCN(Cc2ccc3c(c2)OCO3)CC1 | -1.8 | 53.2* | 15.2 | 0.0 | 33.4* | 2.2
Cc1cc(=O)[nH]n(CCO)c1=O | -0.7 | -9.0 | . | . | 3.2 | .
CC(=O)Nc1ccc2nc(SCC(=O)N3CCOCC3)sc2c1 | 0.2 | -0.2 | -0.4 | 0.0 | 3.4 | .
C[C@H](NC(=O)c1nc[nH]c1C(=O)NCCCCCNC(=O)OC(C)(C)C)C(=O)OCc1ccccc1 | 9.1* | -11.0 | 3.8 | 0.1 | -0.8 | .
O=C(N/N=C/c1cccc([N+](=O)[O-])c1)c1cccc(Br)c1 | 9.4* | 6.4 | 0.0 | -0.2 | -0.8 | .
COC(=O)c1c(-c2cccc3ccccc23)csc1NC(=O)Cc1ccc(OC)c(OC)c1 | -1.9 | 8.6 | 4.5 | -0.4 | 4.4 | -2.0
SMILES | Wee1 stabilizer | NPY-Y1 PAM-ag | NPY Y1 blocker | Hsp70 activator | NPY2 pot ag | NPY Y2 blocker
O=C(Nc1ccccn1)C1COc2ccccc2O1 (stereo not given) | -0.1 | -15.5 | 3.2 | -0.4 | -6.1 | 3.2
Cc1ccc(C(=O)N2N=C3c4ccccc4S(=O)(=O)N3[C@H]2N(C)C)cc1 | -2.9 | 15.1 | 1.0 | -0.1 | 4.8 | .
O=C(NNC(=S)NC(=O)c1ccco1)c1ccc(F)cc1 | 10.5* | 20.4 | . | . | -10.3 | .
COc1ccc(N2CCN(C(=O)CN(C3CCCCC3)S(C)(=O)=O)CC2)cc1 | 9.1* | 17.1 | -5.2 | 0.5 | 2.4 | .
O=C(N/N=C/c1ccc(-c2ccc(Br)cc2)o1)c1ccc2c(c1)OCO2 | 1.4 | -7.6 | 20.8* | 0.0 | -0.1 | .
C(=C\c1ccccc1)/CSc1nnc(-c2ccccc2)n1Cc1ccco1 | 3.3 | -32.7 | 21.1* | -0.2 | -21.2 | 25.5*
Cn1ncc([N+](=O)[O-])c1C(=O)n1nnc2ccccc21 | 27.5* | -1.4 | 0.1 | -0.1 | 4.2 | .
N#Cc1ccsc1NC(=O)CN1CCN(S(=O)(=O)c2ccccc2C(F)(F)F)CC1 | 1.3 | 4.1 | 5.0 | -0.3 | -6.4 | 3.6
CCCCNS(=O)(=O)c1ccc(OCC(=O)OC)cc1 | 1.3 | -5.8 | -2.4 | -0.2 | 2.4 | -0.8
CCc1cccc(CC)c1N(COC)C(=O)Cn1nnc2ccccc21 | -0.3 | 17.6 | 1.2 | 0.1 | 12.8 | 3.6
O=C(Nc1nnc(C23CC4CC(CC(C4)C2)C3)s1)c1ccco1 | 9.4* | 13.6 | 0.8 | -0.2 | 9.5 | -2.5
N#Cc1ccccc1S(=O)c1ccccc1C(=O)Nc1ccccc1 (stereo not given) | 2.2 | 10.6 | -6.7 | -0.1 | 2.0 | .
Cc1ccc2nc(-c3ccc(NC(=O)CSc4nc(N)cc(=O)[nH]4)cc3)sc2c1 | 10.7* | 18.9 | . | . | 33.2 | .
CNC(=O)C(=O)NCCCN1CCOCC1 | -0.6 | -10.8 | 2.5 | -0.1 | 9.0 | .
CCc1nc(NCC2CCCO2)c(C#N)c2c1COC(C)(C)C2 (stereo not given) | -0.6 | -32.8 | 5.4 | -0.2 | -3.3 | 1.8
Cc1nc(NC(=O)c2ccc(Br)s2)sc1C(=O)N(C)C | 10.7* | -35.5 | -0.8 | 0.1 | 13.1 | 2.2
COc1ccc(-c2cc(N)n(S(=O)(=O)c3c(F)c(F)c(F)c(F)c3F)n2)cc1OC | -2.9 | -89.6 | 87.4* | 20.1* | -27.1 | 98.5*
CCOC(=O)c1[nH]c2ccccc2c1NC(=S)Nc1cccc(C)c1 | 9.3* | -43.2 | 8.0 | 0.0 | -1.0 | 1.2
COc1cc(OC)cc(-n2nnnc2SCC(=O)NCc2cccs2)c1 | -2.9 | -2.1 | 3.6 | -0.3 | 8.7 | .
Cc1nnc(SCC(C)C)[nH]c1=O | 9.4* | 2.7 | 4.3 | -0.2 | 4.5 | -2.5
CCC(CC)c1nn2c(N)c(/C=C3\C(C)=Nc4ccccc43)c(=O)nc2s1 | -1.6 | 87.8* | . | . | 50.6* | .
O=C(CN1CCC(C(=O)c2cccc(Cl)c2)CC1)Nc1cccc(C(=O)O)c1 | -1.7 | 8.4 | -0.6 | -0.1 | 1.2 | .

Screening results as filed in PubChem BioAssay.
